Screening results deposited in PubChem BioAssay by Broad Institute.
This is one part of a sample in which hits are shown more often than they occur.
GSK3B inh = human GSK3beta kinase inhibition; P49841; GST-GSK3beta kinase, ADP-Glo luminescence, 60 min; stronger effect = lower value; activity score (negative = inhibition), % at 10 µM; 0.038% of 300,000 active; AID 2097;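 active means more than half of replicate wells score below -50%, meaning over 50% inhibition versus plate controls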
Target sequence (P49841 whole entry, looked up): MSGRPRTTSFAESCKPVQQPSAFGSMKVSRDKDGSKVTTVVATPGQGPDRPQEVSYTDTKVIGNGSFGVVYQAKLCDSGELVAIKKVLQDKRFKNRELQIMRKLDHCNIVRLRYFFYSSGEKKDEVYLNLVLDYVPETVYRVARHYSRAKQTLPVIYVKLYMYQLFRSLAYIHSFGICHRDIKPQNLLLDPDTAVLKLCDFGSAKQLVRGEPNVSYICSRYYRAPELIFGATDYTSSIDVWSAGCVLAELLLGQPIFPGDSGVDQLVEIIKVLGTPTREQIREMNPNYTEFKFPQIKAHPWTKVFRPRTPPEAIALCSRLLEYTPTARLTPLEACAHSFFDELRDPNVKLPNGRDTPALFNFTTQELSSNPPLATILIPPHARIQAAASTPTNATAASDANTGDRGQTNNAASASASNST
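Test system – GST-tagged human GSK3beta kinase, cell-free · Incubation – 60 min enzyme reaction, room temperature · Signal – ADP-Glo luminescence · Also added – peptide substrate and ATP at 25 µM · Controls – DMSO neutral wells and GW8510 at 20 µM as positive · Buffer or medium – Tris/MgCl2 kinase buffer · Measure – Luminescence-derived activity versus plate DMSO and GW8510 wells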
STK33 inh = human STK33 kinase inhibition. purified STK33, MBP phosphorylation, ADP-Glo luminescence. inhibition, % at 10 µM. 0.073% of 320,000 active. AID 2661;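 active means inhibition at or above 25%, using the most active replicate where run in duplicate; inactive means inhibition below 25%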
Dyrk1A ADPGlo = blocks rat Dyrk1A kinase activity. Q63470. ADP-Glo luminescence, NFATc1 peptide. inhibition, % at 12.5 µM. 0.43% of 310,000 active. AID 504441; in the data active means inhibition above about 50%
GSK3 alpha inh = human GSK-3 alpha kinase inhibition | 0.1% of 320,000 active | ADP-Glo luminescence, 60 min | inhibition, % at 10 µM | P49840;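 active means more than half of replicates show inhibition above 20%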;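 further: GST-tagged GSK-3 alpha with peptide substrate and 25 µM ATP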
ADP-Glo artifact = ADP-Glo luciferase interference, Dyrk1A counter-screen | ADP-Glo luciferase artifact assay, no Dyrk1A, luminescence | shares compounds with Dyrk1A ADPGlo | AID 588348 | AC50, µM (highest dose often 12 µM) | 1,300 tested, under 10 active;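 active means fitted half-maximal dose AC50 no more than ten times the top valid tested dose, with luminescence dropping as dose rises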
Of the large screens only hits and unclear results are named; the others gave an inactive call (follow-up assays come after a bar, where shown).

CC(C)c1c(C(=O)N/N=C/c2cccnc2)nnn1-c1nonc1N	none
O=C(Nc1cccc([N+](=O)[O-])c1)c1cc(S(=O)(=O)N2CCOCC2)cs1	none
COc1cc(-c2oc3cc(O)cc(O)c3c(=O)c2O[C@@H]2O[C@H](COC3O[C@@H](C)[C@H](O)[C@@H](O)[C@H]3O)[C@@H](O)[C@H](O)[C@H]2O)ccc1O (some centres not stated)	Dyrk1A ADPGlo 71.4 (no result: GSK3B inh) | ADP-Glo artifact inactive
C[C@H](CO)N1C[C@H](C)[C@@H](CN(C)S(=O)(=O)c2ccc(F)cc2)Oc2c(NC(=O)c3ccncc3)cccc2C1=O	none (no result: GSK3B inh, STK33 inh, GSK3 alpha inh)
Cc1ccc(-c2cn(S(=O)(=O)c3cccc4nsnc34)nc2N)cc1	none
CC(C)C1CCN(C(=O)C2CCC(=O)N(CCc3ccc(Cl)cc3)C2)CC1 (configuration not stated)	none
O=C1c2ccccc2C(=O)c2c1ccc(O)c2O	Dyrk1A ADPGlo 59.7 (no result: GSK3B inh, STK33 inh, GSK3 alpha inh) | ADP-Glo artifact inactive
C=CCN1C(=O)c2ccc(C(=O)OCC(=O)N(CC)c3c(N)n(Cc4ccccc4)c(=O)[nH]c3=O)cc2C1=O	none (no result: GSK3B inh, STK33 inh, GSK3 alpha inh)
C[C@@H]1O[C@@H](O[C@H]2[C@H](O)[C@@H](O)[C@H](Oc3c(-c4ccc(O)cc4)oc4cc(O)cc(O)c4c3=O)O[C@@H]2CO)[C@H](O)[C@H](O)[C@H]1O	none (no result: GSK3B inh)
CCOc1ccc(-n2c(SCC(=O)Nc3cc(C)on3)nc3c(c2=O)SCC3)cc1	none
O=C1CCC(=O)c2ccc3c4c(ccc1c24)CC3	none (no result: GSK3B inh, STK33 inh, GSK3 alpha inh)
Cc1ccc(C)c(CN2CCN(c3ncccn3)CC2)c1	none
COc1c2c(cc3oc(=O)ccc13)OC(C)(C)C=C2	none
N#CC1=C(N)Oc2ccc3ccc(O)cc3c2C1c1ccsc1 (configuration not stated)	Dyrk1A ADPGlo 76.7 (no result: STK33 inh, GSK3 alpha inh) | ADP-Glo artifact inactive
CN1/C(=C/C2CC(=O)N(c3cccc4ccccc34)C2=O)C(C)(C)c2ccccc21 (configuration not stated)	none
COc1ccc(-c2[nH]ncc2-c2ccc3c(c2)OCCO3)c(O)c1	Dyrk1A ADPGlo 60.4 | ADP-Glo artifact inactive
COc1ccc2[nH]c(C(=O)O)c(CCN3C(=O)c4ccc(C(=O)O)cc4C3=O)c2c1	none
CCCN(CCC)Cc1c(C(=O)N/N=C/C(C)=C\c2ccco2)nnn1-c1nonc1N	none
CCN(CC)c1c([N+](=O)[O-])c(=O)sc2ccccc12	Dyrk1A ADPGlo 53.3 | ADP-Glo artifact inactive
CC(C)=CC(=O)O[C@@H]1Cc2cc3ccc(=O)oc3cc2OC1(C)C	none (no result: GSK3B inh)
COCCNC(=O)c1cc2c(=O)n(C)c3ccccc3c2n1C	none
O=C(N/N=C/c1cccc(O)c1)N/N=C/c1cccc(O)c1	Dyrk1A ADPGlo 53.7 | ADP-Glo artifact inactive
COc1ccc(Nc2ncnc3nc[nH]c23)cc1OC	Dyrk1A ADPGlo 50.2 | ADP-Glo artifact inactive
Nc1nc(Nc2ccccc2)nc2ccccc12	Dyrk1A ADPGlo 56.4 | ADP-Glo artifact inactive
CC1=C(C(=O)Nc2cccc(C(=O)N3CCN(c4cccc(C(F)(F)F)c4)CC3)c2)SCCO1	none (no result: Dyrk1A ADPGlo)
O=C1C(C=NCc2ccncc2)=C(O)c2ccccc21	Dyrk1A ADPGlo 65.9 | ADP-Glo artifact inactive
CCOCC(=O)Nc1nc2c(s1)C(=O)CC(C)(C)C2	Dyrk1A ADPGlo 56.8 | ADP-Glo artifact inactive
O=C(NCc1ccccc1)C1=C[C@H](c2ccccc2)C[C@H](OCc2ccc(CO)cc2)O1	Dyrk1A ADPGlo 51.7 | ADP-Glo artifact inactive
O=S1(=O)N=C(N(Cc2cccs2)c2ccc(O)cc2)c2ccccc21	Dyrk1A ADPGlo 73.3 | ADP-Glo artifact inactive
CC1CCc2nc(NC(=O)CN3CCN(Cc4ccc5c(c4)OCO5)CC3)sc2C1 (configuration not stated)	Dyrk1A ADPGlo 55.2 | ADP-Glo artifact inactive
Cc1cc(/C=C2\SC(=S)NC2=O)cc(C)c1O	none
Cc1cc([N+](=O)[O-])nn1Cc1ccccc1F	Dyrk1A ADPGlo 50.9 | ADP-Glo artifact inactive
Cc1ccc(S(=O)(=O)/N=C2\C=C(Nc3cccc(C(=O)O)c3)C(=O)c3ccccc32)cc1	Dyrk1A ADPGlo 50.8 | ADP-Glo artifact inactive
COc1cccc(NC(=O)Nc2ccc3c(c2)N(C)C(=O)CS3)c1	Dyrk1A ADPGlo 50.2 | ADP-Glo artifact inactive
O=C(Nc1ncc2c(n1)-c1ccccc1CC2)c1ccc(Cl)cc1	Dyrk1A ADPGlo 58.8 | ADP-Glo artifact inactive
COc1ccc2[nH]c(C(=O)N/N=C/c3ccccc3OC)cc2c1	Dyrk1A ADPGlo 63.4 | ADP-Glo artifact inactive
CCOC(=O)C1CCCN(c2c(N3CCN(C4CCCCC4)CC3)c(=O)c2=O)C1 (configuration not stated)	Dyrk1A ADPGlo 59.9 | ADP-Glo artifact inactive
COc1cc(/C=C2/SC(=O)NC2=O)ccc1Oc1ccc([N+](=O)[O-])cc1[N+](=O)[O-]	Dyrk1A ADPGlo 79.6 | ADP-Glo artifact inactive
CSc1ccc(CN2CCN(S(=O)(=O)Cc3ccccc3)CC2)cc1	none
O=C(NCCN1CCOCC1)c1cccn2c(=O)c3c4c(sc3nc12)CCCC4	none (no result: Dyrk1A ADPGlo)
CCc1cc(-c2[nH]ncc2-c2ccc3c(c2)OCO3)c(O)cc1O	Dyrk1A ADPGlo 52.4 | ADP-Glo artifact inactive
N/C(=N\OC(=O)CC(c1ccccc1)c1ccccc1)c1cccnc1	none (no result: STK33 inh)
CN1CCN(CCNC(=O)c2cc3c(=O)n(C)c4ccccc4c3n2C)CC1	Dyrk1A ADPGlo 56.8 | ADP-Glo artifact inactive
CN(C)CCNc1ccc(CO)c2oc3ccc(O)cc3c(=O)c12	Dyrk1A ADPGlo 52.4 (no result: GSK3B inh, STK33 inh, GSK3 alpha inh) | ADP-Glo artifact inactive
COc1ccc2c(c1)C(=O)N1[C@H]3c4cc(Br)ccc4OC[C@@H]3[C@H](c3ccccc3)[C@]1(C)C(=O)N2	none (no result: GSK3B inh)
O=C(Nc1ccc(CN2CCS(=O)(=O)CC2)cc1)c1ccc(Cl)cc1	none
Cn1c(C(=O)NCc2ccccn2)cc2c(=O)n(C)c3ccccc3c21	none (no result: GSK3 alpha inh)
O=C(Nc1ccc2ccccc2c1)c1ccc2[nH]c(=O)c(=O)[nH]c2c1	none
C[C@@H]1O[C@@H](OC[C@@H]2O[C@H](Oc3c(-c4ccc(O)cc4)oc4cc(O)cc(O)c4c3=O)[C@@H](O)[C@H](O)[C@H]2O)[C@H](O)[C@H](O)[C@H]1O	Dyrk1A ADPGlo 72.2 (no result: GSK3B inh) | ADP-Glo artifact inactive
CC(C)c1ccccc1OCC(=O)Nc1ccccc1C(=O)N1CCOCC1	none (no result: Dyrk1A ADPGlo)
Cc1c(C(=O)O)cccc1-n1c(C)cc(/C=N/Nc2ccc([N+](=O)[O-])cn2)c1C	Dyrk1A ADPGlo 58.8 | ADP-Glo artifact inactive
Cc1cccc(NC(=S)NNC(=O)c2csc3c2CCC(C)C3)c1 (configuration not stated)	Dyrk1A ADPGlo 61.9 (no result: STK33 inh, GSK3 alpha inh) | ADP-Glo artifact inactive
CCC1NC(C(=O)O)Cc2c1[nH]c1ccccc21 (configuration not stated)	Dyrk1A ADPGlo 50.2 | ADP-Glo artifact inactive
O=C(Nc1ccon1)c1sc2cc(Cl)ccc2c1Cl	none
COc1ccc(C2/C=C\CN(Cc3ccco3)CC(=O)N2Cc2ccc(F)cc2)cc1 (configuration not stated)	none (no result: Dyrk1A ADPGlo)
Cc1nnc2c3ccccc3c(-c3cccs3)nn12	Dyrk1A ADPGlo 60.4 (no result: STK33 inh, GSK3 alpha inh) | ADP-Glo artifact inactive
Nc1c(C(=O)O)ccc2c1C(=O)c1ccccc1C2=O	STK33 inh 52.3, Dyrk1A ADPGlo 88.4, GSK3 alpha inh 58.2 | ADP-Glo artifact inactive
CN(C)CCNC(=O)c1cc2c(s1)-c1ccccc1OC2	Dyrk1A ADPGlo 68.3 | ADP-Glo artifact inactive
CCC(=O)Oc1ccc2c(c1)O/C(=C\c1ccco1)C2=O	none
CC1OC(CC(=O)O)CC2=C1C(=O)c1c(O)cccc1C2=O (configuration not stated)	none (no result: GSK3B inh, STK33 inh, GSK3 alpha inh)
O=c1c2c(O)cc(O)cc2oc2c(O)ccc(O[C@H]3O[C@@H](CO)[C@H](O)[C@@H](O)[C@@H]3O)c12	Dyrk1A ADPGlo 73.0 (no result: GSK3B inh) | ADP-Glo artifact inactive
COc1cc(C(=O)Nc2cccc(-c3nncn3C)c2)cc(OC)c1OC	Dyrk1A ADPGlo 76.7 | ADP-Glo artifact inactive
COC(=O)c1ccc(COC(=O)CCNS(=O)(=O)c2ccc(C)c(C)c2)cc1	none (no result: GSK3B inh, STK33 inh, GSK3 alpha inh)
